Assay [1] concerns the target T1, Polyunsaturated fatty acid 5-lipoxygenase (Homo sapiens) (UniProt P09917).
T1 sequence (whole entry): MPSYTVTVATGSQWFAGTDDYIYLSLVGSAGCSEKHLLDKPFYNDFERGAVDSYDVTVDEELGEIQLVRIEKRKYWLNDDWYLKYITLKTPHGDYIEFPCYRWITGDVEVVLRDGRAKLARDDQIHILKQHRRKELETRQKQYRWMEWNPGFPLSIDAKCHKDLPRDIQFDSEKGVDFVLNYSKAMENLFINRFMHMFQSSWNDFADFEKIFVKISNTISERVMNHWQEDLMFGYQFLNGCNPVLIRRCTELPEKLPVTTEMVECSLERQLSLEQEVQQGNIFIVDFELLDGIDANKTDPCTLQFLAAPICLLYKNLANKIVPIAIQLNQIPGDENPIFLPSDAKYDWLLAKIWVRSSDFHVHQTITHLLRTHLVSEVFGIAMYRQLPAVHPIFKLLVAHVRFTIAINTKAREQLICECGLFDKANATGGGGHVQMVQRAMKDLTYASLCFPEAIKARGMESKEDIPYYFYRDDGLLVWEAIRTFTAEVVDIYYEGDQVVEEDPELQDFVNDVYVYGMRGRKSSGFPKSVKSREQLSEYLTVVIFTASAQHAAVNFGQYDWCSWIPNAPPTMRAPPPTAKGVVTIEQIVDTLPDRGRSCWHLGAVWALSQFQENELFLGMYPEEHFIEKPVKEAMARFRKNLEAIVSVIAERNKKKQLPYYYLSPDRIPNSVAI
Nature of the assay: Inhibition of 5-lipoxygenase activity at 1000 uM by ferric-xylenol orange peroxide assay relative to control. The method in brief: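 Modified ferric-xylenol orange peroxide assay. 5-Lipoxygenase with test substance and linoleic acid (80 mM) in 50 mM phosphate pH 6.3 was incubated 5 min. Ferric-xylenol orange reagent in perchloric acid was then added and A585 read 2 min later. Percent inhibition is relative to the control. Triplicates averaged.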

The test system of assay [2] is Radical scavenging activity. Kind of assay: Antioxidant activity assessed as DPPH free radical scavenging activity. It counts as functional. The method, boiled down:
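DPPH was used as a […] methanolic solution and mixed with a range of test concentrations. Mixtures stood in the dark for 50 min, then absorbance at 517 nm was read against a blank. Run in triplicate and averaged.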
In general terms: DPPH is a stable violet radical that fades when it is reduced.

A short description of assay [3]: Antioxidant activity assessed as superoxide radical scavenging activity by NBT method. The assay is classed as functional. The method, boiled down: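 Riboflavin-photogenerated superoxide was detected by NBT reduction (McCord–Fridovich). The mixture held EDTA 6.0 µM, NaCN 3 µg, riboflavin 2 µM, NBT 50 µM and test substance in methanol, in 58 mM phosphate pH 7.8, 3 mL final. A560 was read before and after illumination. IC50 was taken from the plot of concentration in µM against % inhibition.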

For assay [4], the system named is Rattus norvegicus. Nature of the assay: Antiinflammatory activity against carrageenan-induced paw edema in Wistar rat at 200 mg/kg, po administered 1 hr before inflammation induction measured after 3 hrs of carrageenan challenge relative to control. The assay is classed as functional. The method in brief:
(§1)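 Wistar rats of either sex, 180-220 g, groups of six. Test material suspended in 1% Tween-80 and given orally 1 h before 0.1 mL of 1% w/v carrageenan in saline was injected subplantar into the left hind paw. Vehicle controls received 1% Tween-80 at 10 mL/kg. Paw volume was read by plethysmometer at 0 and 3 h. Percent inhibition compares mean edema volume with the control group.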
(In general: In the carrageenan paw model, swelling and tenderness develop within hours.)

Assay [5] has as its system Rattus norvegicus. Nature of the assay: Antiinflammatory activity against carrageenan-induced paw edema in Wistar rat at 25 mg/kg, po administered 1 hr before inflammation induction measured after 3 hrs of carrageenan challenge relative to control. It counts as functional. The method in brief: as §1

From ChEMBL document CHEMBL1148970, “New acylated iridoid glucosides from Vitex altissima” (J Nat Prod, 2004) come the findings set out here.

Activity calls are given as the source filed them. The rule behind the calls is not given here.

With `C[C@H]1[C@H]2[C@H](O[C@@H]3O[C@H](CO)[C@@H](O)[C@H](O)[C@H]3OC(=O)c3ccc(O)cc3)OC=C(C(=O)O)[C@H]2C[C@@H]1O`, the outcome in assay [1] was inactive. Same read-out and setting: the value for `C[C@]1(O)CC[C@@H]2C(C(=O)O)=CO[C@@H](O[C@@H]3O[C@H](CO)[C@@H](O)[C@H](O)[C@H]3OC(=O)c3ccc(O)cc3)[C@@H]21` was “inactive”. By IC50 is commonly meant the concentration needed to halve the response being measured. As for `Cc1cc(C(C)(C)C)c(O)c(C(C)(C)C)c1` [BUTYLATED HYDROXYTOLUENE], the IC50 in assay [2] worked out at 19 µM; in assay [3], 381 µM.

On to `C[C@H]1[C@H]2[C@H](O[C@@H]3O[C@H](COC(=O)/C=C/c4ccc(O)c(O)c4)[C@@H](O)[C@H](O)[C@H]3OC(=O)c3ccc(O)cc3)OC=C(C(=O)O)[C@H]2C[C@@H]1O`, for which the result in assay [1] was inactive. The IC50 in assay [2] was 11.4 µM; in assay [3], 31.9 µM. Take `C=C1[C@H]2[C@H](O[C@@H]3O[C@H](CO)[C@@H](O)[C@H](O)[C@H]3OC(=O)c3ccc(O)cc3)OC=C(C(=O)O)[C@H]2C[C@@H]1O`: the result in assay [1] was inactive. By inhibition in vivo is commonly meant the share of the control response that was lost under treatment. Regarding `COc1cc(/C=C/C(=O)OC[C@H]2O[C@@H](O[C@@H]3OC=C(C(=O)O)[C@H]4CC[C@](C)(O)[C@@H]34)[C@H](OC(=O)c3ccc(O)cc3)[C@@H](O)[C@@H]2O)ccc1O`, 200 mg/kg produced 20% inhibition in vivo in the assay on Rattus norvegicus [4]. Besides, the outcome in assay [1] was inactive.

On to `O=C([O-])Cc1ccccc1Nc1c(Cl)cccc1Cl.[Na+]` [DICLOFENAC SODIUM], for which the Activity in the assay with Rattus norvegicus [5] was 62%. On to `C[C@]1(O)CC[C@@H]2C(C(=O)O)=CO[C@@H](O[C@@H]3O[C@H](COC(=O)/C=C/c4ccc(O)c(O)c4)[C@@H](O)[C@H](O)[C@H]3OC(=O)c3ccc(O)cc3)[C@@H]21`, for which, in assay [1], the result was inactive. Further, the IC50 in assay [2] turned out to be 15.2 µM; in assay [3] it was 24.3 µM. For the molecule `O=C(OCC1=C[C@@H](O)[C@@H]2C=CO[C@@H](O[C@@H]3O[C@H](CO)[C@@H](O)[C@H](O)[C@H]3O)[C@H]12)c1ccc(O)cc1`, the result in assay [1] was inactive. Consider `COc1ccc(O)c(C(C)(C)C)c1.COc1ccc(O)cc1C(C)(C)C` [BUTYLATED HYDROXYANISOLE], for which the 50% inhibitory concentration (IC50) in assay [2] was 18 µM; in assay [3] it was 966 µM. On to `C=C1[C@H]2[C@H](O[C@@H]3O[C@H](COC(=O)/C=C/c4ccc(O)c(O)c4)[C@@H](O)[C@H](O)[C@H]3OC(=O)c3ccc(O)cc3)OC=C(C(=O)O)[C@H]2C[C@@H]1O`, for which the outcome in assay [1] was inactive. Also, the IC50 in assay [2] is 10.9 µM; in assay [3], 32 µM.
